For series [1] the following is noted: cited from earlier work.
Series [2] is described as follows: Open-label drug–drug interaction study: dasatinib plasma pharmacokinetics. The format is in vivo, human. An outline of the steps: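 Healthy fasted volunteers (N = 18). Test compound given as a 100 mg IR tablet orally with ~240 mL water on day 1 alone and on day 6 after 40 mg delayed-release PPI QD on evenings of days 2–5. Fasted ≥10 h before and 4 h after dose. K2EDTA plasma was analysed by LC-MS/MS (LLOQ 0.75 ng/mL). PK was non-compartmental, with day 6/day 1 geometric mean ratios and 90% CI from ANOVA on ln-values.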

For series [3] the following is noted: proposed threshold; cited from earlier work.
[4] abbreviates: omeprazole 40 mg at steady state, 10 h before crystalline dasatinib 100 mg.

Turning to `Cc1nc(Nc2ncc(C(=O)Nc3c(C)cccc3Cl)s2)cc(N2CCN(CCO)CC2)n1` [Crystalline Dasatinib, dasatinib], in series [1] (antacid administered 2 h prior to crystalline dasatinib), the “effect on dasatinib plasma exposure” value was “unaffected”. For the same compound, the “reduction in absorption and bioavailability of dasatinib with PPIs” value in series [1] (experimental setting controlled for gastric pH above 4) was no more than 80%. In addition, the “extrapolated area in the plasma concentration–time profile (mean ± SD)” value in series [2] (crystalline dasatinib formulation administered alone) is recorded as 2.7%. For the same compound, the “reduction in dasatinib plasma exposure” value in series [2] (dosing interval of 10 h between PPI and crystalline dasatinib) is roughly 90%. Further, in series [2] (human, plasma, oral, 100 mg), the AUC(0-t) (in general, the area under the concentration-time curve up to a stated or last time point) is 735 ng·h/mL and the Cmax – broadly, the peak of the concentration-time curve – was determined as 195 ng/mL. Besides, in series [2] (human, plasma, po, 100 mg), the exposure AUC(0-t) came out at 798 ± 274 ng·h/mL; the peak concentration (Cmax) was found to be 225 ± 105 ng/mL; the half-life – broadly, the time needed for the level to fall by half in the phase considered – is 5.7 ± 1.5 h. Further, in series [2] (setting [4]), the “mean reduction of Cmax by omeprazole comedication” value came to 96% and the “reduction of AUC0-24 by omeprazole comedication” value is 89%. For the same compound, the “reduction of GI absorption and bioavailability” value in series [2] (omeprazole at steady state dosed in the evening 10 h prior to crystalline dasatinib) is “about 90%”. In series [2] (test = with omeprazole, control = crystalline dasatinib alone, 90% CI 2.73-4.96), the “Cmax ratio Test/Control (geometric means)” value was 3.7%. The “AUC0-24 ratio Test/Control (geometric means)” value in series [2] (test = with omeprazole, control = crystalline dasatinib alone, 90% CI 9.13-14.59) amounted to 11.5%. Also, the “Cmax threshold for achieving MMR” value in series [3] is on record as 69.2 ng/mL.

These data come from paper PMC12034913 (Journal of Clinical Pharmacology, 2024).
